One data set deals with KYSE180 cells. As to the kind of experiment: High-content cytotoxicity screen. Format: cell-based, human. In short, it runs like this:
(§1)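 Cells were seeded at 1200/well in 384-well plates and cultured overnight. Test compound was added at […] serial dilution from 10 µM, in triplicate, for 3 days. Controls were 0.1% DMSO (negative), 30 µM benzethonium chloride and 0.1% Triton X-100 added just before staining (positive). Cells were stained with 0.5 µg/ml Hoechst and 100 nM YOYO1, four 4× images per well. Normalized total-cell and dead-cell percentages were fitted for IC₅₀.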

Another data set deals with NQO1-YFP H1299 cells. Put plainly: Cell viability. Type of data set: cell-based, human. The procedure, abridged: (§2)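 NQO1-YFP H1299 reporter cells (YFP in NQO1 intron 1, constitutive mCherry) were seeded 1000/well in 384-well plates and cultured overnight. Primary screen: 1 μM compound in 0.1% DMSO, one well each, with CDDO 200 nM and 0.1% DMSO controls. Retests used 10-point serial dilutions from 10 µM in triplicate, with brusatol control. Imaged at 0, 24, 48, 64 h (YFP = NRF2 activity, mCherry = viability); IC₅₀ by curve fit.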

The next data set has as its system KYSE70 cells. As to the kind of experiment: High-content cytotoxicity screen. Type of data set: cell-based, human. The procedure, abridged:
as §1

The test system of data set [1] is NRF2 activity (NQO1-YFP signal, CDDO-activated). As to the kind of experiment: High-throughput screen and dose response: NRF2 activity. Format: cell-based, human. The procedure, abridged:
as §2

In data set [2] the test system is NFE2L2 mRNA and NRF2 target genes. Put plainly: qPCR of NFE2L2 mRNA and NRF2 target genes. Type of data set: cell-based, human. The procedure, abridged:
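Gene expression quantified by real-time PCR using gene-specific primers and TaqMan probes on a 96-well real-time PCR system.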

The test system of data set [3] is NRF2 and NQO1 expression in NRF2^Mut-KYSE70 cells. Put plainly: Western blotting of NRF2 and NQO1 expression in KYSE70 cells. Type of data set: cell-based, human. In short, it runs like this:
(§3)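 Nuclear and cytosolic fractions prepared with an extraction kit, or whole-cell lysates in RIPA buffer. Proteins separated by SDS-PAGE, transferred to nitrocellulose, blocked and probed with primary antibody overnight at 4 °C. Chemiluminescence detected on film and quantified by densitometry; band data as mean ± SD, Student's t-test.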
(In general: A western blot detects proteins with antibodies after separation by electrophoresis.)

The conditions of data set [4]: 90 mg/m^2, intravenous injection, cited from earlier work.
The next data set relates to global translation. Put plainly: Protein synthesis assay. Format: cell-based, human. The conditions noted are these: KYSE70; PYR 10 μM, MIT 20 nM; CHX positive control. In short, it runs like this: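 KYSE70 cells (37 °C, 5% CO₂) seeded at 2000 cells/well in 96-well plates; exposed to test compound or cycloheximide (positive control) in triplicate. Global translation measured with a commercial protein synthesis assay kit per manufacturer's protocol; cells imaged on a high-content imager.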

Data set [5] relates to ABCG2 and TOP2A expression. Put plainly: ABCG2 and TOP2A expression in KYSE70 cells. Format: cell-based, human.
Another data set addresses NRF2-ARE binding (Homo sapiens, UniProt Q16236, W24C). Put plainly: ELISA-based TransAM NRF2-ARE binding assay with KYSE70 nuclear extracts. In short, it runs like this:
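TransAM ELISA: nuclear extract from untreated KYSE70 cells (20 μg/well) added to wells containing ARE oligonucleotide. Test compound, competitor or mutated competitor added, then 1 h incubation with mild agitation and washing. Anti-NRF2 antibody 1 h, then HRP-conjugated secondary antibody and substrate; A450nm read.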

The next data set concerns the target NRF2 (NRF2^Mut-KYSE180) (Homo sapiens, UniProt Q16236, D77V). Put plainly: CHX chase analysis of NRF2 half-life in KYSE180 cells. Type of data set: cell-based. The conditions noted are these: PYR 10 μM, MIT 20 nM. The procedure, abridged:
(§4)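 Cells were grown in RPMI1640 GlutaMAX with 10% FBS and 1% penicillin/streptomycin at 37 °C, 5% CO₂. They were pre-incubated 4 h with test compound, then given 200 μg/ml cycloheximide to block protein synthesis. Cells were harvested at set time points after cycloheximide. Total lysates were run on SDS-PAGE and blotted for NRF2 and GAPDH, and band densities were used to calculate NRF2 half-life.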

Data set [6] deals with NRF2 and NQO1 expression in NRF2^Mut-KYSE180 cells. Put plainly: Western blotting of NRF2 and NQO1 expression in KYSE180 cells. Format: cell-based, human. The procedure, abridged: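 NRF2-mutant KYSE180 cells (37 °C, 5% CO₂) treated with test compound; nuclear and cytosolic fractions prepared with a nuclear extraction kit. Proteins separated by SDS-PAGE onto nitrocellulose, primary antibody overnight at 4 °C, chemiluminescence on film. Bands quantified by densitometry, mean ± SD, Student's t-test.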

Data set [7] concerns human NRF2 target genes in KYSE70 cells. As to the kind of experiment: RNAseq of KYSE70 cells. Type of data set: cell-based. As to conditions: PYR 10 μM for 72 h, MIT 20 nM for 72 h. In short, it runs like this: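 Total RNA from treated and control cells made into Illumina libraries and sequenced (150 bp). Reads aligned to hg38 with RefSeq annotation and counted per gene; DEGs called by fold-change cut-off and corrected p-values. Gene set enrichment analysis performed; overall NRF2 target-gene mRNA level calculated on natural log scale.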

In a further data set the target is NRF2 (NRF2^WT-KYSE450) (Homo sapiens, UniProt Q16236). Put plainly: CHX chase analysis of NRF2 half-life in KYSE450 cells. Format: cell-based. As to conditions: PYR 10 μM, MIT 20 nM. In short, it runs like this:
as §4

The subject of data set [8] is NRF2 expression in NRF2^WT-KYSE450 cells. As to the kind of experiment: NRF2 expression in KYSE450 cells. Type of data set: cell-based, human. The procedure, abridged: as §3
[9] abbreviates: read-out: Cell death (IC50), KYSE180, 3 days.
[10] abbreviates: read-out: Cell proliferation (IC50), KYSE180, 3 days.
Setting [11] is: read-out: Cell viability (IC50), H1299-NQO1-YFP cells.
Where [12] appears, read: read-out: Cell death (IC50), KYSE70, 3 days.
The mark [13] stands for this setting: read-out: Cell proliferation (IC50), KYSE70, 3 days.
The mark [14] stands for this setting: read-out: NRF2 inhibition (IC50), H1299-NQO1-YFP cells, CDDO-activated YFP signal.
[15] abbreviates: Homo sapiens, KYSE-180, 72 h, read-out: Cell proliferation (IC50, μM).
[16] abbreviates: Homo sapiens, NCI-H1299, read-out: Cell viability (IC50, μM).
[17] abbreviates: Homo sapiens, KYSE-70, 72 h, read-out: Cell proliferation (IC50, μM).
Setting [18] is: Homo sapiens, NCI-H1299, read-out: NRF2 inhibition (IC50, μM).
Setting [19] is: Homo sapiens, KYSE-70, 72 h, read-out: Cell death (IC50, μM).

Counter-ions that a name gives are not always drawn. Like-named read-outs stand apart in the source and are kept apart here. A value given as a limit tells only on which side of the number the result lay.

For orientation: Cmax means the highest concentration seen after dosing.

Sequence of NRF2 (NRF2^Mut-KYSE180) (Q16236 whole entry D77V): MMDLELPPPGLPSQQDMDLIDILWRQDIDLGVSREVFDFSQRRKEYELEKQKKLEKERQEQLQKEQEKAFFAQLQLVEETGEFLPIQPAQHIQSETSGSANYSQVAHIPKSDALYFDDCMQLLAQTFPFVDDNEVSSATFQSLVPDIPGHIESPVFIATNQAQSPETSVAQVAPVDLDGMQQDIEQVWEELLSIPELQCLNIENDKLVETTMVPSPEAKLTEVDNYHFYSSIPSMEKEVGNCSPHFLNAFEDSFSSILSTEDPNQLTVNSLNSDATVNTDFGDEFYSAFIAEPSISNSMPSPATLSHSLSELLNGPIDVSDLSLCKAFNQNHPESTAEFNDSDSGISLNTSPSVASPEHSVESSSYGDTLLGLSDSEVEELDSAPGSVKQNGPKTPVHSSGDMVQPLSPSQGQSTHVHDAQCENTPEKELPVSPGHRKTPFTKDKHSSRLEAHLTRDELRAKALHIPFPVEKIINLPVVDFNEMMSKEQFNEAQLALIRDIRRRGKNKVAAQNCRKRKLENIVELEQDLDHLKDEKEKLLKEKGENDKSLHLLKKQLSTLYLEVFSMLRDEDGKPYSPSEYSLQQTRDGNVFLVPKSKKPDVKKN
Sequence of NRF2 (NRF2^WT-KYSE450) (Q16236 whole entry): as the sequence (Q16236 whole entry D77V) above, with V77D counted along it
Sequence of NRF2-ARE binding (Q16236 whole entry W24C): as the sequence (Q16236 whole entry D77V) above, with W24C, V77D counted along it

For the compound `CN1CC[C@@]2(C)c3cc(O)ccc3N(C)[C@@H]12` [Eseroline fumarate], the IC50 with KYSE180 cells (setting [9]) was over 10 µM; in the data set with KYSE180 cells (setting [10]) it was over 10 µM; in the data set with NQO1-YFP H1299 cells (setting [11]), over 10 µM; in the data set with KYSE70 cells (setting [12]) it was over 10 µM; with KYSE70 cells (setting [13]) it was 10 µM; in data set [1] (setting [14]), 0.26 µM.

As to `CCOc1ccc2c(c1)C(C)=CC(C)(C)N2` [Ethoxyquin], the IC50 in the data set with KYSE180 cells (setting [15]) was over 10 µM; with NQO1-YFP H1299 cells (setting [16]), over 10 µM; with KYSE70 cells (setting [17]), over 10 µM; in data set [1] (setting [18]), 0.29 µM.

With `CCC(NC(C)C)C(O)c1ccc(O)c(O)c1` (stereo not shown) [Isoetharine mesylate], the IC50 was over 10 µM with KYSE180 cells (setting [15]), over 10 µM in the data set with NQO1-YFP H1299 cells (setting [16]), over 10 µM with KYSE70 cells (setting [17]) and 0.49 µM in [1] (setting [18]).

As for `CC(C)NC[C@H](O)c1ccc(O)c(O)c1` [Isoproterenol bitratrate], the IC50 in the data set on KYSE180 cells (setting [9]) is over 10 µM; in the data set with KYSE180 cells (setting [10]) it was over 10 µM; in the data set on NQO1-YFP H1299 cells (setting [11]), over 10 µM; with KYSE70 cells (setting [12]) it was over 10 µM; with KYSE70 cells (setting [13]), 4.9 µM; in data set [1] (setting [14]), 0.43 µM.

For the compound `CC(C)NCC(O)c1ccc(O)c(O)c1` (stereo not shown) [Isoproterenol hydrochloride], the IC50 with KYSE180 cells (setting [15]) is over 10 µM; in the data set with NQO1-YFP H1299 cells (setting [16]), over 10 µM; with KYSE70 cells (setting [19]), over 10 µM; in the data set with KYSE70 cells (setting [17]) it was 5.2 µM; in data set [1] (setting [18]), 0.84 µM.

For the compound `O=C1c2c(O)ccc(O)c2C(=O)c2c(NCCNCCO)ccc(NCCNCCO)c21` [MIT, mitoxantrone dihydrochloride], in [2], the “NFE2L2 mRNA and NRF2 target genes (AKR1B10, AKR1C2, AKR1C3, PGD, SLC7A11, TKT) by qPCR” value is “downregulation”. The IC50 with KYSE180 cells (Homo sapiens, KYSE-180, 72 h, read-out: Cell death (IC50, μM)) was 0.00522 µM; with KYSE180 cells (setting [15]), 0.00457 µM; in the data set with NQO1-YFP H1299 cells (setting [16]), over 10 µM; in the data set with KYSE70 cells (setting [19]), 0.00324 µM; with KYSE70 cells (setting [17]), 0.00584 µM; in data set [1] (setting [18]), 0.035 µM. In addition, the “Expression of nuclear NRF2 and cytoplasmic NQO1” value in data set [3] (KYSE70 cells) is “inhibited the expression of nuclear NRF2 and cytoplasmic NQO1 in a dose- and time-dependent manner”; in [6], “inhibited the expression of nuclear NRF2 and cytoplasmic NQO1 in a dose- and time-dependent manner”. Moreover, the “Cmax in the plasma” value in data set [4] is 6430 ± 2430 ng/mL. For the same compound, in data set [4] (read-out: Cmax in the plasma), the Cmax is 12.4 ± 4.7 µM. For the same compound, the Global translation result in the data set with global translation is listed as “Neither PYR (10 μM) nor MIT (20 nM) inhibited global translation”. For the same compound, in data set [5], the “ABCG2 and TOP2A expression” value was “increased”. Further, on NRF2-ARE binding, the NRF2-ARE binding activity result is “did not observe any changes”. In addition, the “Effect on NRF2 half-life” value is “shortened NRF2 half-life” at NRF2 (NRF2^Mut-KYSE180) and “not changed” on NRF2 (NRF2^WT-KYSE450). Also, the “Overall mRNA expression level of human NRF2 target genes” value in data set [7] is on record as “significantly reduced”.

Consider `CN(Cc1cnc2nc(N)nc(N)c2n1)c1ccc(C(=O)N[C@@H](CCC(=O)O)C(=O)O)cc1` [MTX, methotrexate], for which the NRF2 expression result in data set [3] (NRF2^Mut-KYSE70 cells) and in [8] was “significantly inhibited NRF2 expression” each time.

In the case of `Nc1nc(N)c2nc(-c3ccccc3)c(N)nc2n1` [Triamterene], the IC50 is over 10 µM in the data set with KYSE180 cells (setting [15]); 3.7 µM in the data set with NQO1-YFP H1299 cells (setting [16]); over 10 µM in the data set with KYSE70 cells (setting [19]); 7.7 µM with KYSE70 cells (setting [17]); 0.72 µM in [1] (setting [18]).

The values above are taken from PMC10558795 (Redox Biology, 2023).
